Test results as given in ChEMBL document CHEMBL1629649, “Multiple regulatory pathways associated with high-level ciprofloxacin and multidrug resistance in Salmonella enterica serovar enteritidis: involvement of RamA and other global regulators” (2009).

Key:
Assay type in all cases: functional, Salmonella enterica subsp. enterica serovar Enteritidis
Salmonella enteritidis [1] = test: Antimicrobial activity against acrB::aph-deficient Salmonella enterica serovar enteritidis isolate 4931 harboring gyrA D87Y mutant gene by Etest
Procedure, shortened: (§1)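 Deletions (acrB, marA, soxS or ramA) were moved from SL1344 mutants into the isolates by P22 phage transduction. Transductants were selected on LB agar with 50 µg/ml kanamycin, and insertion of the kanamycin resistance gene was confirmed by PCR. MICs were then determined by Etest.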

Salmonella enteritidis [2] = test: Antimicrobial activity against marA::aph-deficient ciprofloxacin-resistant Salmonella enterica serovar enteritidis isolate 104-cip harboring gyrA D87Y,S83F mutant gene by Etest; procedure, shortened: as §1
Salmonella enteritidis [3] = test: Antimicrobial activity against Salmonella enterica serovar enteritidis isolate 5408 harboring gyrA D87Y mutant gene by Etest
Salmonella enteritidis [4] = test: Antimicrobial activity against ciprofloxacin-resistant Salmonella enterica serovar enteritidis isolate 5408-cip harboring gyrB gene gyrA D87Y, parE V461G mutant gene by Etest
Procedure, shortened: (§2)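 Wild-type alleles of the target genes were carried on plasmids and introduced into the ciprofloxacin-selected mutants by electrotransformation. Transformants were selected on LB agar with 50 µg/ml kanamycin at 37°C overnight. Quinolone MICs of the transformants were read by Etest strips alongside those of the parent and mutant strains.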

Salmonella enteritidis [5] = test: Antimicrobial activity against acrB::aph-deficient ciprofloxacin-resistant Salmonella enterica serovar enteritidis isolate 104-cip harboring gyrA D87Y,S83F mutant gene by Etest; procedure, shortened: as §1
Salmonella enteritidis [6] = test: Antimicrobial activity against acrB::aph-deficient Salmonella enterica serovar enteritidis isolate 5408 harboring gyrA D87Y mutant gene by Etest; procedure, shortened: as §1
Salmonella enteritidis [7] = test: Antimicrobial activity against acrB::aph-deficient ciprofloxacin-resistant Salmonella enterica serovar enteritidis isolate 5408-cip harboring gyrA D87Y, gyrB E466D, parE V461G mutant gene by Etest; procedure, shortened: as §1
Salmonella enteritidis [8] = test: Antimicrobial activity against Salmonella enterica serovar enteritidis isolate 58 harboring gyrA D87Y mutant gene by Etest
Salmonella enteritidis [9] = test: Antimicrobial activity against acrB::aph-deficient Salmonella enterica serovar enteritidis isolate 51 harboring gyrA D87Y mutant gene by Etest; procedure, shortened: as §1
Salmonella enteritidis [10] = test: Antimicrobial activity against acrB::aph-deficient Salmonella enterica serovar enteritidis isolate 104 harboring gyrA D87Y mutant gene by Etest; procedure, shortened: as §1
Salmonella enteritidis [11] = test: Antimicrobial activity against Salmonella enterica serovar enteritidis isolate CUH52 by Etest
Salmonella enteritidis [12] = test: Antimicrobial activity against soxS::aph-deficient ciprofloxacin-resistant Salmonella enterica serovar enteritidis isolate 104-cip harboring gyrA D87Y,S83F mutant gene by Etest; procedure, shortened: as §1
Salmonella enteritidis [13] = test: Antimicrobial activity against Salmonella enterica serovar enteritidis isolate 104 harboring gyrA gene by Etest
Salmonella enteritidis [14] = test: Antimicrobial activity against Salmonella enterica serovar enteritidis isolate 54 harboring gyrA D87Y mutant gene by Etest
Salmonella enteritidis [15] = test: Antimicrobial activity against acrB::aph-deficient Salmonella enterica serovar enteritidis isolate CUH60 harboring gyrA D87Y mutant gene by Etest; procedure, shortened: as §1
Salmonella enteritidis [16] = test: Antimicrobial activity against Salmonella enterica serovar enteritidis isolate 104 harboring gyrA D87Y mutant gene by Etest
Salmonella enteritidis [17] = test: Antimicrobial activity against ramA::aph-deficient ciprofloxacin-resistant Salmonella enterica serovar enteritidis isolate 5408-cip harboring gyrA D87Y, gyrB E466D, parE V461G mutant gene by Etest; procedure, shortened: as §1
Salmonella enteritidis [18] = test: Antimicrobial activity against Salmonella enterica serovar enteritidis isolate CUH48 by Etest
Salmonella enteritidis [19] = test: Antimicrobial activity against Salmonella enterica serovar enteritidis isolate NCTC 13349 by Etest
Salmonella enteritidis [20] = test: Antimicrobial activity against Salmonella enterica serovar enteritidis isolate 4931 harboring gyrA D87Y mutant gene by Etest
Salmonella enteritidis [21] = test: Antimicrobial activity against Salmonella enterica serovar enteritidis isolate 51 harboring gyrA D87Y mutant gene by Etest
Salmonella enteritidis [22] = test: Antimicrobial activity against Salmonella enterica serovar enteritidis isolate 5408 harboring gyrA gene by Etest
Salmonella enteritidis [23] = test: Antimicrobial activity against Salmonella enterica serovar enteritidis isolate 104-cip harboring gyrA D87Y,S83F mutant gene by Etest
Salmonella enteritidis [24] = test: Antimicrobial activity against ciprofloxacin-resistant Salmonella enterica serovar enteritidis isolate 5408-cip harboring gyrA D87Y, gyrB E466D, parE V461G mutant gene by Etest
Salmonella enteritidis [25] = test: Antimicrobial activity against ciprofloxacin-resistant Salmonella enterica serovar enteritidis isolate 104-cip harboring gyrA gene by Etest; procedure, shortened: as §2
Salmonella enteritidis [26] = test: Antimicrobial activity against ciprofloxacin-resistant Salmonella enterica serovar enteritidis isolate 5408-cip harboring parE gene gyrA D87Y, gyrB E466D mutant gene by Etest; procedure, shortened: as §2
Salmonella enteritidis [27] = test: Antimicrobial activity against Salmonella enterica serovar enteritidis isolate CUH60 harboring gyrA D87Y mutant gene by Etest
Salmonella enteritidis [28] = test: Antimicrobial activity against ciprofloxacin-resistant Salmonella enterica serovar enteritidis isolate 5408-cip harboring gyrA gene, gyrB E466D, parE V461G mutant gene by Etest; procedure, shortened: as §2

Measured: MIC

CCn1cc(C(=O)O)c(=O)c2ccc(C)nc21 [NALIDIXIC ACID]
4 µg/mL: Salmonella enteritidis [13] | Salmonella enteritidis [22]
8 µg/mL: Salmonella enteritidis [19] | Salmonella enteritidis [25]
32 µg/mL: Salmonella enteritidis [1] | Salmonella enteritidis [6] | Salmonella enteritidis [9] | Salmonella enteritidis [10]
24 µg/mL: Salmonella enteritidis [15]
6 µg/mL: Salmonella enteritidis [18]
3 µg/mL: Salmonella enteritidis [11]
> 256 µg/mL: all other assays above
